Screening results deposited in PubChem by several laboratories.
Most compounds without a hit are left out; they make up all but 1.6% or so of the library.
Yeast life ext – extends the lifespan of yeast; 130,000 compounds, 0.68% hits; inhibition of the nicotinamide effect, % at 10 µM; S. cerevisiae growth with nicotinamide, OD615; deaD strain in restrictive glucose medium;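 active = inhibition above a set limit, placed 3 SD over the median of all compounds, cut at about 26% in these data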;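 note: 0% = nicotinamide-treated wells and 100% = cells grown without nicotinamide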
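Measured by: optical density (absorbance) at 615 nm; System: modified budding yeast, DeaD strain; Medium: restrictive CSMM-D dextrose medium; Timing: 4 h preincubation then 48 h treatment at 30 °C.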
RBBP9 inhibitor – blocks human serine hydrolase RBBP9 | O75884 | recombinant RBBP9, FP-Rh probe fluorescence polarization | inhibition, % at 7.94 µM | 220,000 compounds, 0.2% hits;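 active = inhibition above the campaign mean of all tested compounds plus 3 SD, cut at about 14% in these data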;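 note: plate controls were DMSO wells with RBBP9 for no effect and wells lacking RBBP9 protein for full effect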
Target sequence (O75884 whole entry, looked up): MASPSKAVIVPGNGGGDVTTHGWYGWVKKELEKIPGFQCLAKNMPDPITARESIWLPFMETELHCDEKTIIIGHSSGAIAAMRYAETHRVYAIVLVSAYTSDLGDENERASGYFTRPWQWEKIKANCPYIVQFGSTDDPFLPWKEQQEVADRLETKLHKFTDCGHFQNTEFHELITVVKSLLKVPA
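Measured by – fluorescence polarization · Test system – RBBP9 protein · Input – 2.5 µM RBBP9 dispensing solution, before mixing · Measure – percent inhibition from mP, scaled between DMSO and no-protein wells · Benchmarks – DMSO-treated enzyme wells and wells lacking RBBP9 · Times – preincubation 30 min plus labeling 45 min at 25 °C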
Tb hexokinase – blocks Trypanosoma brucei hexokinase 1 activity | recombinant TbHK1, G6PDH-coupled NADH A340 | inhibition, % at 10 µM | 220,000 compounds, 0.11% hits | AID 1430;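 active = inhibition of 50% or more in the single-dose primary screen; inactive = inhibition below 50%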
Yeast growth inh – yeast BB579 growth reduction in restrictive medium; S. cerevisiae BB579 growth, OD615, 48 h; inhibition, % at 10 µM; 140,000 compounds, 0.51% hits;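 active = inhibition above a set limit, 3 SD over the mean compound inhibition, cut at about 44% in these data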
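Test system: S. cerevisiae DeaD strain BB579 yeast; Medium: restrictive CSMM-D medium; Compound: one dose, 10 µM compound with 0.25% DMSO; Incubation: 4 h cell preincubation, 48 h compound exposure, 30 °C humidified; Signal: OD at 615 nm; Benchmarks: amphotericin B at 10 µg/mL as positive control.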
NCF1 inh – inhibitors of human p47phox binding | 220,000 compounds, 0.53% hits | inhibition, % at 24.7 µM | p47phox/p22phox peptide binding, fluorescence polarization, 2 h | AID 1274 | P14598;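 active = inhibition above about 30%, limit read from the data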;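 note: 0% = p47phox with labelled peptide and 100% = labelled peptide alone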
Target sequence (P14598 whole entry, looked up): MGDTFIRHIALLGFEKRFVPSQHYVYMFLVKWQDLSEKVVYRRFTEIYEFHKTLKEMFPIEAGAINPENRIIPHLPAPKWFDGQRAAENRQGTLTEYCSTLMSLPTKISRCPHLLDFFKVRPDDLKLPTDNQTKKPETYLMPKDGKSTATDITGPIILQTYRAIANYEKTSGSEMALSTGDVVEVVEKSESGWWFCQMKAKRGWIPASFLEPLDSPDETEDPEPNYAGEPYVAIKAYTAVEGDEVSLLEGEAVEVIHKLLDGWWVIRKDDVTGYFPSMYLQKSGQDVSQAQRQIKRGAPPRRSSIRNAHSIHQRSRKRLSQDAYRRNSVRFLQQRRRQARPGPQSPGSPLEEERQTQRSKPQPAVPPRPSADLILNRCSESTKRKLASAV
SDO1 yeast rescue – sdo1-depleted yeast growth rescue; S. cerevisiae sdo1-depleted JHY4D growth rescue, OD600 30 h; hits give high values; pdr5 snq2 efflux-pump mutant strain; z-score at 10 µM; 140,000 compounds, 0.21% hits;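 active = z-score above 3 at both the 24 hr and the 30 hr optical density reads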;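 note: z-score against mean and SD of all compound wells on the same plate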
Numbers without * were called inactive; x = no result shown.

SMILES	Yeast life ext	RBBP9 inhibitor	Tb hexokinase	Yeast growth inh	NCF1 inh	SDO1 yeast rescue
O=C(NC1CC(=O)c2sccc21)c1ccc(Cl)cc1Cl (stereo not drawn)	x	-7	5	x	-9	x
CCCCC(=O)Nc1ccc(NC(=S)NC(=O)c2ccco2)cc1OC	x	-4	-30	x	-9	x
Cn1cc(/C=C/C(=O)c2ccccc2)c2ccccc21	x	1	-5	x	-11	x
Cc1ccc(NC(=O)/C(=C\c2ccc([N+](=O)[O-])cc2)NC(=O)c2ccccc2)cc1	-9	-5	-22	-16	-8	-1.5
Cc1ccccc1S(=O)(=O)N(CC(O)CN1C(=O)NC(C)(C)C1=O)c1ccccc1 (stereo not drawn)	x	-5	-9	x	-4	x
CCOC(=O)c1c(N)sc(C(N)=O)c1C	-4	1	-7	-65	-10	0.5
CCc1c(C)nc(SCC(=O)N2CCCCC2CC)[nH]c1=O (stereo not drawn)	x	-10	-6	x	0	x
COC(=O)CC1=NN(c2ccc(OC)cc2)C(=O)/C1=C\c1ccc(Cl)cc1	31*	-4	-12	-24	-1	0.24
CC12CCC(C(=O)NNc3ccccc3)(C(=O)C1=O)C2(C)C (stereo not drawn)	x	-4	-10	x	-3	x
CCCCN(C)C1=CC2=CC(=C(C#N)C#N)CCC2CC1 (stereo not drawn)	-1	-8	21	-43	3	-0.07
COCCN1CSC(=S)N(Cc2ccco2)C1	-8	-10	-6	60*	-8	-2.1
c1ccc(-c2c(-c3ccccc3)n(Cc3ccco3)c3ncnc(NCCCn4ccnc4)c23)cc1	43*	-4	0	-62	-3	-2.7
CN(C)S(=O)(=O)c1ccccc1N=C=S	x	16*	-10	x	-2	x
CCOc1ccc2nc(-c3ccc(OC)c(OC)c3)cc(C(=O)O)c2c1	51*	-3	-20	-12	-49	3
Cn1c(SCC(=O)Nc2ccccc2)nc(O)cc1=O	-5	-7	-3	62*	-16	-0.1
O=C(c1ccccc1)N1CC(COc2ccccc2)OC(c2ccco2)O1 (stereo not drawn)	27*	-6	-6	-16	-8	-1.4
O=C(Nc1cccc(C(=O)O)c1)/C(=C/c1ccc([N+](=O)[O-])cc1)NC(=O)c1ccccc1	x	0	-18	x	-2	x
CN(C1CCCCC1)S(=O)(=O)c1ccc2c(c1)c(=O)c(C(=O)NCCN1CCCC1)cn2C	-6	1	-12	-38	51*	0.39
CN1C(=O)NC(c2ccc(O)cc2)C(C(=O)c2cccs2)C1(O)C(F)(F)F (stereo not drawn)	34*	-8	1	-15	-3	-0.1
O=C(O)CCCNc1cc(N2CCC3(CC2)OCCO3)c2noc3c2c1C(=O)c1ccccc1-3	14	6	2	-21	29	0.48
COC(=O)c1ccccc1N=Nc1c(C)noc1C	x	-3	-24	x	-8	x
CCCCCCn1c(CN2CCN(Cc3ccccc3)CC2)nc2c1c(=O)n(C)c(=O)n2C	27*	-6	-7	-37	-10	-1.2
N#CC1(C#N)COC23CCCCC2C1(C#N)C(=N)O3 (stereo not drawn)	-17	-1	4	-23	141*	0.71
C/C(=N\NC(=O)c1ccc(NS(=O)(=O)c2cccs2)cc1)c1ccc(C(C)(C)C)cc1	0	-9	-6	-36	-16	0.6
CCN(CC)N=Nc1[nH]nc2nc(C)cc(C)c12	-25	-4	-13	78*	-5	0.24
SMILES	Yeast life ext	RBBP9 inhibitor	Tb hexokinase	Yeast growth inh	NCF1 inh	SDO1 yeast rescue
O=C1CC2c3ccccc3C1C1C(=O)N(CCO)C(=O)C21 (stereo not drawn)	x	-5	-6	x	-3	x
Oc1c(CN2CCCCC2)cc(Br)c2cccnc12	-20	-6	1	98*	-1	-2
N#Cc1c(-c2ccccc2)c(-c2ccccc2)nn(CC(=O)NNC(=O)Nc2ccc(Cl)cc2)c1=O	x	-2	-6	x	-3	x
Cc1cc2cc(CNC(=S)NCc3ccccc3)ccc2n1C	x	1	5	x	-13	x
COc1ccc2c(c1)C(C)CC(C)(C)N2C(=O)NC1CCCCC1 (stereo not drawn)	27*	-3	3	-40	-1	-0.4
Cn1c(N)c(C(=O)COC(=O)C2=NNC(=O)CC2)c(=O)n(C)c1=O	x	-8	-2	x	-15	x
CCCCCCCCCCCCCCCC[n+]1cccc2ccccc21	-13	0	55*	100*	101*	-0.99
CCCCCCCCCOC(=O)C(CC(=O)O)N1CCOCC1 (stereo not drawn)	29*	10	-4	-41	11	-2.1
O=C(Nc1ccc(Cl)cc1)ON=C1CCCC1	-10	-3	30	99*	9	-1.3
O=C(O)C1C(c2ccccc2)C(C(=O)OCCCO)C1c1ccccc1 (stereo not drawn)	6	-6	3	-37	-13	1.1
CC1CCCCC1NS(=O)(=O)c1ccc(-n2cnnn2)cc1 (stereo not drawn)	46*	2	13	-24	-12	0.41
Cc1nn(-c2ccccc2)c(N)c1C1(O)C(=O)N(C(C)C)c2ccccc21 (stereo not drawn)	8	-7	0	-23	-13	0.4
CC1(CCc2ccccc2)NC(=S)N(c2ccc(Cl)cc2)N1 (stereo not drawn)	-9	-9	1	97*	-8	-2
COc1cccc(N=Nc2c(N)[nH]n3c(=O)c4c(nc23)CCCC4)c1	x	9	-14	x	-6	x
COc1ccc(/C=C2\SC(=N)N(c3nccs3)C2=O)cc1OC	38*	-10	0	-28	-89	1.7
Nc1oc2ccc(F)cc2c(=O)c1C=O	27*	3	3	-31	-9	1.1
COc1ccc(N=Cc2c(O)n(-c3ccc(OC)cc3)c(=O)c3ccccc23)cc1	x	-6	-4	x	33*	x
CCCc1cc(=O)n2[nH]cnc2n1	-8	-2	-4	-54	32*	0.86
Cc1cc(NC(=O)c2coc(=O)c(Br)c2)ccc1C(C)C	x	-3	-1	x	37*	x
CCc1ccc(N=CC23c4ccccc4C(c4ccccc42)C2C(=O)N(c4ccc(OC)cc4)C(=O)C23)cc1 (stereo not drawn)	29*	-1	-2	-22	-15	-1.5
COc1ccc(/C=N/Nc2nn3cnnc3c3ccccc23)cc1	x	-7	-57	x	-5	x
CCN(C(=O)c1ccc(NC(C)=O)cc1)c1ccccc1	-9	1	-7	-7	55*	0.85
COc1cccc(NC(=O)Cn2c(=O)n(-c3ccccc3)c(=O)c3sccc32)c1	x	0	1	x	-1	x
CCOC(=O)c1ccc(N2Cc3ccccc3C2=NC(=O)c2cccs2)cc1	-4	-8	-10	-18	-10	-0.84
C#CCOCCOCCOCCNc1nc(N2CCN(C(=O)[C@H]([C@@H](C)CC)n3cc([C@@H](N)CC(C)C)nn3)CC2)nc(N2CCN(C(=O)[C@H](Cc3cc4ccccc4[nH]3)n3cc([C@@H](N)Cc4ccc(O)cc4)nn3)CC2)n1	x	-1	10	x	53*	x
C=CS(=O)(=O)c1ccc(Oc2ccc(S(=O)(=O)C=C)cc2)cc1	61*	-9	-7	-46	-2	0.79
CCc1cc[n+](-c2nc([O-])sc2C=O)cc1	-14	-5	-17	-21	-8	-0.56
Cc1cc(C)nc(NC(=NCCc2c[nH]c3ccccc23)NC(=O)C(C)(C)C)n1	x	-8	2	x	-2	x
CCOC(=O)CN1C(=O)N[C@@H](c2ccc(Br)cc2)C(C(=O)OC)=C1C	x	x	-7	x	-1	x
Oc1c(CN2CCc3ccccc3C2)cc(Cl)c2cccnc12	-15	-3	6	99*	-6	-2.1
